From ChEMBL document CHEMBL1121617, “Antihypertensive ureidopiperidines” (1980)

What was measured:
Rattus norvegicus [1] = test: The percent fall in systolic blood pressure at 1.5 / 4 hr after peroral administration of 50 mg/kg in DOCA/saline hypertensive rats at 24 hr; Non significant; assay type: functional, organism-based; parameters: dose 50 mg/kg; details: Artery, at 50 mg/kg
Rattus norvegicus [2] = test: The percent fall in systolic blood pressure at 1.5 / 4 h after peroral administration of 50 mg/kg in DOCA/saline hypertensive rats at 2 hr; assay type: functional, Artery; details: route oral
Rattus norvegicus [3] = test: The percent fall in systolic blood pressure at 1.5 / 4 hr after peroral administration of 50 mg/kg in DOCA/saline hypertensive rats at 6 hr; assay type: functional, Artery; details: route oral
Rattus norvegicus [4] = test: Starting systolic blood pressure at dose of 50 mg/kg in rat; assay type: functional, Artery
Summary of the method: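 Mean systolic blood pressure before dosing for each group of four DOCA/saline hypertensive rats given 50 mg/kg orally. It indicates how far hypertension was established.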

Rattus norvegicus [5] = test: The percent fall in systolic blood pressure at 1.5 / 4 hr after peroral administration of 50 mg/kg in DOCA/saline hypertensive rats at 2 hr; Non significant; assay type: functional, organism-based; parameters: dose 50 mg/kg; details: Artery, at 50 mg/kg
Rattus norvegicus [6] = test: Percent fall in systolic blood pressure at 1.5 / 4 hr after peroral administration of 50 mg/kg in DOCA/saline hypertensive rats at 6 h; Non significant; assay type: functional, organism-based; parameters: dose 50 mg/kg; details: Artery, at 50 mg/kg
Rattus norvegicus [7] = test: The percent fall in systolic blood pressure at 1.5 / 4 hr after peroral administration of 40 mg/kg in conscious renal hypertensive rats (RHR).; assay type: functional, Artery; details: route oral
Summary of the method: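 Conscious renal hypertensive rats, four per group, dosed orally. Starting systolic pressures were 160–200 mmHg. Percentage fall in systolic pressure was taken at 1.5 and/or 4 h after dosing. Falls under 10% were scored as ±.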

Row | SMILES | Fall (Rattus norvegicus [1]) | Fall (Rattus norvegicus [2]) [%] | Fall (Rattus norvegicus [3]) [%] | SP (Rattus norvegicus [4]) [mmHg] | Fall (Rattus norvegicus [5]) | Fall (Rattus norvegicus [6]) | Activity (Rattus norvegicus [7]) | SP (Rattus norvegicus [4]; 50 mg/kg) [mmHg]
1 | O=C(Nc1ccc(Cl)cc1)NC1CCN(CCCC(=O)c2ccccc2)CC1 | Not significant | 30 | 25 | 200 |  |  |  | 
2 | O=C(NC(=O)c1ccccc1)NC1CCN(CC(=O)c2c[nH]c3ccccc23)CC1 | Not significant |  |  | 178 | Not significant | Not significant |  | 
3 | COc1ccc(NC(=O)NC2CCN(CCc3c[nH]c4ccccc34)CC2)cc1 |  |  |  |  |  |  | 27 | 
4 | CN(C(=O)NC(=O)c1ccccc1)C1CCN(CCc2c[nH]c3ccccc23)CC1 | Not significant | 40 |  | 186 |  | Not significant |  | 
5 | O=C(Nc1ccc(Cl)cc1)NC1CCN(CC(O)C2COc3ccccc3O2)CC1 (centres undefined) | Not significant |  |  | 178 | Not significant | Not significant |  | 
6 | O=C(Nc1cccc(C(F)(F)F)c1)NC1CCN(CCCC(=O)c2ccccc2)CC1 | Not significant |  |  | 177 | Not significant | Not significant |  | 
7 | O=C(NC(=O)c1ccccc1)NC1CCN(CC(O)C2COc3ccccc3O2)CC1 (stereo in doubt; 29) [listing 1 of 2 here] |  |  |  |  |  |  |  | 178
8 | Cc1cccc(C)c1NC(=O)NC1CCN(CCCC(=O)c2ccccc2)CC1 |  |  |  |  |  |  | <10 | 
9 | O=C(NC(=O)c1ccccc1)NC1CCN(CCCC(=O)c2c[nH]c3ccccc23)CC1 | Not significant | 16 |  | 187 |  | Not significant |  | 
10 | O=C(NC(=O)c1ccccc1)NC1CCN(CCc2ccccc2)CC1 | Not significant |  |  | 180 | Not significant | Not significant |  | 
11 | O=C(NC1CCCCC1)NC1CCN(CC(O)C2COc3ccccc3O2)CC1 (centres undefined) | Not significant | 26 |  | 172 |  | Not significant |  | 
12 | COc1ccc(NC(=O)NC2CCN(CC(O)C3COc4ccccc4O3)CC2)cc1 (centres undefined) | Not significant | 17 |  | 190 |  | Not significant |  | 
13 | O=C(NC(=O)c1ccccc1)NC1CCN(CC(O)C2COc3ccccc3O2)CC1 (stereo in doubt; 28) [listing 1 of 2 here] | Not significant |  |  |  | Not significant | Not significant |  | 
14 | N=C(NC(=O)c1ccccc1)NC1CCN(CCc2c[nH]c3ccccc23)CC1 | Not significant |  |  | 165 | Not significant | Not significant |  | 
15 | O=C(NC(=O)c1ccccc1)NC1CCN(CC(O)COc2cccc3ccccc23)CC1 (centres undefined) | Not significant |  |  | 185 | Not significant | Not significant |  | 
16 | Cc1cccc(NC(=O)NC2CCN(CCCC(=O)c3ccccc3)CC2)c1 |  |  |  |  |  |  | 21 | 
17 | COc1ccc(NC(=O)NC2CCN(CCCC(=O)c3ccccc3)CC2)cc1 |  |  |  |  |  |  | <10 | 
18 | O=C(NC(=O)c1ccccc1)NC1CCN(CC(O)C2COc3ccccc3O2)CC1 (stereo in doubt; 29) [listing 2 of 2 here] | Not significant |  |  |  | Not significant | Not significant |  | 
19 | N=C(NC(=O)c1ccccc1)NC1CCN(CCCC(=O)c2ccccc2)CC1 | Not significant |  |  | 188 | Not significant | Not significant |  | 
20 | O=C(NC(=O)c1ccccc1)NC1CCN(CC(O)c2ccccc2)CC1 (centres undefined) | Not significant | 21 |  | 182 |  | Not significant |  | 
21 | CCN(C(=O)Nc1ccccc1)C1CCN(CCc2c[nH]c3ccccc23)CC1 | Not significant |  |  | 170 | Not significant | Not significant |  | 
22 | N/C(S)=N/C1CCN(CCc2c[nH]c3ccccc23)CC1 | Not significant | 20 |  | 189 |  | Not significant |  | 
23 | O=C(NC(=O)c1ccccc1)NC1CCN(CC(=O)C2COc3ccccc3O2)CC1 (centres undefined) | Not significant |  |  | 181 | Not significant | Not significant |  | 
24 | NC(=O)NC1CCN(CCc2c[nH]c3ccccc23)CC1 |  |  |  |  |  |  | 28 | 
25 | O=C(Nc1ccccc1)NC1CCN(CC(O)C2COc3ccccc3O2)CC1 (stereo in doubt; 30) [listing 1 of 2 here] |  |  |  |  |  |  |  | 182
26 | O=C(NC1CCCCC1)NC1CCN(CCc2c[nH]c3ccccc23)CC1 | Not significant | 15 |  | 176 |  | Not significant |  | 

Row | SMILES | Fall (Rattus norvegicus [1]) | Fall (Rattus norvegicus [2]) [%] | Fall (Rattus norvegicus [3]) [%] | SP (Rattus norvegicus [4]) [mmHg] | Fall (Rattus norvegicus [5]) | Fall (Rattus norvegicus [6]) | Activity (Rattus norvegicus [7]) | SP (Rattus norvegicus [4]; 50 mg/kg) [mmHg]
27 | O=C(Nc1ccccc1)NC1CCN(CC(O)C2COc3ccccc3O2)CC1 (stereo in doubt; 30) [listing 2 of 2 here] | Not significant |  |  |  | Not significant | Not significant |  | 
28 | O=C(NC(=O)c1ccccc1)NC1CCN(CC(O)C2COc3ccccc3O2)CC1 (stereo in doubt; 28) [listing 2 of 2 here] |  |  |  |  |  |  |  | 174
29 | O=C(NC(=O)c1ccccc1)NC1CCN(CC(=O)c2ccccc2)CC1 | Not significant | -23 |  | 166 |  | Not significant |  | 
30 | O=C(NC(=O)c1cccs1)NC1CCN(CCCC(=O)c2ccccc2)CC1 | Not significant | 30 |  | 190 |  | Not significant |  | 
31 | CC(=O)Nc1ccc(OCC(O)CN2CCC(NC(=O)NC(=O)c3ccccc3)CC2)cc1 (centres undefined) | Not significant |  |  | 179 | Not significant | Not significant |  | 
32 | O=C(Nc1ccccc1C(F)(F)F)NC1CCN(CCc2c[nH]c3ccccc23)CC1 |  |  |  |  |  |  | <10 | 
33 | O=C(Nc1ccc(Cl)cc1)NC1CCN(CCc2c[nH]c3ccccc23)CC1 |  |  |  |  |  |  | 21 | 
34 | COc1ccccc1OCC(O)CN1CCC(NC(=O)NC(=O)c2ccc(F)cc2)CC1 (centres undefined) | Not significant |  |  | 196 | Not significant | Not significant |  | 
35 | COc1ccc(C(=O)NC(=O)NC2CCN(CC(O)C3COc4ccccc4O3)CC2)cc1 (centres undefined) | Not significant |  |  | 165 | Not significant | Not significant |  | 
36 | COc1ccccc1OCC(O)CN1CCC(NC(=O)NC(=O)c2ccccc2)CC1 (centres undefined) | Not significant | 17 |  | 189 |  | Not significant |  | 
37 | Cc1cccc(NC(=O)NC2CCN(CCc3c[nH]c4ccccc34)CC2)c1 |  |  |  |  |  |  | 14 | 
38 | COc1ccc(C(=O)NC(=O)NC2CCN(CC(O)COc3ccccc3OC)CC2)cc1 (centres undefined) | Not significant |  |  | 162 | Not significant | Not significant |  | 
39 | O=C(NC(=S)NC1CCN(CC(O)C2COc3ccccc3O2)CC1)c1ccc(Cl)cc1 (centres undefined) | Not significant |  |  | 175 | Not significant | Not significant |  | 
40 | S=C(Nc1ccccc1)NC1CCN(CCc2c[nH]c3ccccc23)CC1 |  |  |  |  |  |  | 21 | 
41 | O=C(Nc1ccccc1)NC1CCN(CCc2c[nH]c3ccccc23)CC1 |  |  |  |  |  |  | 29 | 
42 | O=C(Nc1ccc(Cl)c(Cl)c1)NC1CCN(CCc2c[nH]c3ccccc23)CC1 |  |  |  |  |  |  | 15 | 
43 | O=C(Nc1ccccc1)NC1CCN(CC(O)C2COc3ccccc3O2)CC1 (stereo in doubt; 31) [listing 1 of 2 here] | Not significant |  |  |  |  | Not significant |  | 
44 | O=C(Nc1ccccc1)NC1CCN(CCCC(=O)c2c[nH]c3ccccc23)CC1 | Not significant |  |  | 187 | Not significant | Not significant |  | 
45 | O=C(Nc1ccccc1)NC1CCN(CC(O)COc2cccc3ccccc23)CC1 (centres undefined) | Not significant |  |  | 170 | Not significant | Not significant |  | 
46 | OC(CN1CCC(/N=C(\S)Nc2ccccc2)CC1)C1COc2ccccc2O1 (centres undefined) | Not significant | 26 |  | 182 |  | Not significant |  | 
47 | O=C(NC(=O)c1ccc(F)cc1)NC1CCN(CC(O)C2COc3ccccc3O2)CC1 (centres undefined) | Not significant | 17 |  | 183 |  | Not significant |  | 
48 | O=C(NC(=O)c1ccccc1)NC1CCN(CCCc2c[nH]c3ccccc23)CC1 | Not significant |  |  | 191 | Not significant | Not significant |  | 
49 | O=C(Nc1ccccc1)NC1CCN(CC(O)C2COc3ccccc3O2)CC1 (stereo in doubt; 31) [listing 2 of 2 here] |  | 35 |  |  |  |  |  | 171
50 | CN(/C(S)=N/c1ccccc1)C1CCN(CCc2c[nH]c3ccccc23)CC1 | Not significant |  |  | 172 | Not significant | Not significant |  | 
51 | O=C(NC(=S)NC1CCN(CCc2c[nH]c3ccccc23)CC1)c1ccccc1 | Not significant |  |  | 200 | Not significant | Not significant |  | 
52 | O=C(NC(=O)c1cccs1)NC1CCN(CCCC(=O)c2c[nH]c3ccccc23)CC1 | Not significant |  |  | 181 | Not significant | Not significant |  | 
